Reference: ChEMBL document CHEMBL1147868, “Synthesis of novel triazole derivatives as inhibitors of cytochrome P450 14alpha-demethylase (CYP51)” (2007)
Converted amounts (≈) assume the structure as drawn.

What was measured:
Format in all cases: functional
Candida parapsilosis = assay: Antifungal activity against Candida parapsilosis ATCC 0306392 after 7 days by micro-broth dilution method; conditions: Lodderomyces parapsilosis, ATCC 0306392, 168 h
Outline: (§1)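 Micro-broth dilution followed NCCLS methods, using an ATCC standard quality-control strain for C. parapsilosis and a clinical isolate for C. tropicalis. Compounds were dissolved in DMSO, serially diluted in growth medium and incubated at 35 C. MIC80 was the first well with about 80% growth reduction compared with the drug-free well.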

Candida albicans = assay: Antifungal activity against Candida albicans ATCC Y0109 after 24 hrs by micro-broth dilution method
Outline: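 An ATCC standard quality-control strain was included in each run of an NCCLS micro-broth dilution assay. Compounds were dissolved in DMSO, serially diluted in growth medium and incubated at 35 C. Reading was at 24 h, and MIC80 was the first well showing roughly 80% growth reduction versus the drug-free control.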

Candida tropicalis = assay: Antifungal activity against Candida tropicalis after 7 days by micro-broth dilution method; conditions: 168 h; outline: as §1
Cryptococcus neoformans = assay: Antifungal activity against Cryptococcus neoformans ATCC BLS108 after 72 hrs by micro-broth dilution method
Outline: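 This ATCC standard quality-control strain was tested in every assay by NCCLS microdilution. Test agents were dissolved in DMSO and serially diluted in growth medium. Cultures were incubated at 35 C and read at 72 h. MIC80 was the first well with approximately 80% reduced growth relative to the drug-free well.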

Aspergillus fumigatus = assay: Antifungal activity against Aspergillus fumigatus after 7 days by micro-broth dilution method; conditions: 168 h
Outline: (§2)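 Clinical isolates supplied by a hospital were tested by NCCLS broth microdilution. Compounds were dissolved in DMSO, serially diluted in growth medium, inoculated and incubated at 35 C. Growth was read at 7 days for filamentous fungi. MIC80 was taken as the first well with about 80% less growth than the drug-free well.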

Trichophyton rubrum = assay: Antifungal activity against Trichophyton rubrum after 7 days by microbroth dilution method; conditions: 168 h; outline: as §2
Fonsecaea compacta = assay: Antifungal activity against Fonsecaea compacta after 7 days by micro-broth dilution method; conditions: 168 h; outline: as §2
Microsporum = assay: Antifungal activity against Microsporum gypseum after 7 days by micro-broth dilution method; conditions: 168 h; outline: as §2

SMILES | MIC80 (Candida parapsilosis) [µg/mL] | MIC80 (Candida albicans) [µg/mL] | MIC80 (Candida tropicalis) [µg/mL] | MIC80 (Cryptococcus neoformans) [µg/mL] | MIC80 (Aspergillus fumigatus) [µg/mL] | MIC80 (Trichophyton rubrum) [µg/mL] | MIC80 (Fonsecaea compacta) [µg/mL] | MIC80 (Microsporum) [µg/mL]
Cc1ccc(C(=O)Nc2ccc(N3CCN(CC(O)(Cn4cncn4)c4ccc(F)cc4F)CC3)c(F)c2)cc1 (stereo not given) | 0.0152 (≈ 0.0276 µM) | 0.0625 (≈ 0.114 µM) | 0.0152 (≈ 0.0276 µM) | 0.0625 (≈ 0.114 µM) | 1 (≈ 1.82 µM) | 0.0625 (≈ 0.114 µM) | 0.0625 (≈ 0.114 µM) | 1 (≈ 1.82 µM)
Cc1ccc(C(=O)Nc2ccc(N3CCN(CC(O)(Cn4cncn4)c4ccc(F)cc4F)CC3)c(F)c2)c(C)c1 (stereo not given) | 0.25 (≈ 0.443 µM) | 0.25 (≈ 0.443 µM) | 0.0625 (≈ 0.111 µM) | 0.0625 (≈ 0.111 µM) | 1 (≈ 1.77 µM) | 0.0625 (≈ 0.111 µM) | 0.25 (≈ 0.443 µM) | 0.0152 (≈ 0.0269 µM)
COc1ccc(C(=O)Nc2ccc(N3CCN(CC(O)(Cn4cncn4)c4ccc(F)cc4F)CC3)c(F)c2)cc1 (stereo not given) | 0.0152 (≈ 0.0268 µM) | 0.0152 (≈ 0.0268 µM) | 0.0152 (≈ 0.0268 µM) | 0.0625 (≈ 0.11 µM) | 0.25 (≈ 0.441 µM) | 0.25 (≈ 0.441 µM) | 0.25 (≈ 0.441 µM) | 0.25 (≈ 0.441 µM)
COc1cccc(C(=O)Nc2ccc(N3CCN(CC(O)(Cn4cncn4)c4ccc(F)cc4F)CC3)c(F)c2)c1 (stereo not given) | 0.0152 (≈ 0.0268 µM) | 0.0625 (≈ 0.11 µM) | 0.0152 (≈ 0.0268 µM) | 0.0152 (≈ 0.0268 µM) | 1 (≈ 1.76 µM) | 0.0152 (≈ 0.0268 µM) | 0.25 (≈ 0.441 µM) | 0.25 (≈ 0.441 µM)
COc1cc(C(=O)Nc2ccc(N3CCN(CC(O)(Cn4cncn4)c4ccc(F)cc4F)CC3)c(F)c2)cc(OC)c1OC (stereo not given) | 0.0625 (≈ 0.0997 µM) | 0.25 (≈ 0.399 µM) | 0.0625 (≈ 0.0997 µM) | 1 (≈ 1.6 µM) | 4 (≈ 6.38 µM) | > 64 | 4 (≈ 6.38 µM) | 1 (≈ 1.6 µM)
COc1ccccc1C(=O)Nc1ccc(N2CCN(CC(O)(Cn3cncn3)c3ccc(F)cc3F)CC2)c(F)c1 (stereo not given) | 0.25 (≈ 0.441 µM) | 0.0625 (≈ 0.11 µM) | 0.0152 (≈ 0.0268 µM) | 0.0625 (≈ 0.11 µM) | 1 (≈ 1.76 µM) | 0.0625 (≈ 0.11 µM) | 0.25 (≈ 0.441 µM) | 0.0625 (≈ 0.11 µM)
Cc1ccc(C(=O)Nc2ccc(N3CCN(CC(O)(Cn4cncn4)c4ccc(F)cc4F)CC3)c(F)c2)cc1C (stereo not given) | 0.0152 (≈ 0.0269 µM) | 0.25 (≈ 0.443 µM) | 0.0625 (≈ 0.111 µM) | 0.25 (≈ 0.443 µM) | 1 (≈ 1.77 µM) | 0.0625 (≈ 0.111 µM) | 0.25 (≈ 0.443 µM) | 0.0152 (≈ 0.0269 µM)
O=C(Nc1ccc(N2CCN(CC(O)(Cn3cncn3)c3ccc(F)cc3F)CC2)c(F)c1)c1cccc(C(F)(F)F)c1 (stereo not given) | 0.0152 (≈ 0.0251 µM) | 0.25 (≈ 0.414 µM) | 0.25 (≈ 0.414 µM) | 0.25 (≈ 0.414 µM) | 4 (≈ 6.62 µM) | 0.0625 (≈ 0.103 µM) | 0.25 (≈ 0.414 µM) | 0.0625 (≈ 0.103 µM)
CC(C)(C)c1ccc(C(=O)Nc2ccc(N3CCN(CC(O)(Cn4cncn4)c4ccc(F)cc4F)CC3)c(F)c2)cc1 (stereo not given) | 0.0625 (≈ 0.105 µM) | 1 (≈ 1.69 µM) | 0.25 (≈ 0.422 µM) | 0.25 (≈ 0.422 µM) | 4 (≈ 6.75 µM) | 4 (≈ 6.75 µM) | 0.25 (≈ 0.422 µM) | 0.25 (≈ 0.422 µM)
CCCCCc1ccc(C(=O)Nc2ccc(N3CCN(CC(O)(Cn4cncn4)c4ccc(F)cc4F)CC3)c(F)c2)cc1 (stereo not given) | 0.25 (≈ 0.412 µM) | 0.25 (≈ 0.412 µM) | 4 (≈ 6.59 µM) | 0.25 (≈ 0.412 µM) | 4 (≈ 6.59 µM) | 1 (≈ 1.65 µM) | 1 (≈ 1.65 µM) | 1 (≈ 1.65 µM)
O=C(Nc1ccc(N2CCN(CC(O)(Cn3cncn3)c3ccc(F)cc3F)CC2)c(F)c1)c1ccc(OC(F)(F)F)cc1 (stereo not given) | 0.0625 (≈ 0.101 µM) | 0.0152 (≈ 0.0245 µM) | 0.0625 (≈ 0.101 µM) | 0.25 (≈ 0.403 µM) | 1 (≈ 1.61 µM) | 0.0625 (≈ 0.101 µM) | 0.0625 (≈ 0.101 µM) | 0.0625 (≈ 0.101 µM)
O=C(Nc1ccc(N2CCN(CC(O)(Cn3cncn3)c3ccc(F)cc3F)CC2)c(F)c1)c1ccccc1[N+](=O)[O-] (stereo not given) | 0.0625 (≈ 0.107 µM) | 0.0152 (≈ 0.0261 µM) | 0.0625 (≈ 0.107 µM) | 1 (≈ 1.72 µM) | 1 (≈ 1.72 µM) | 0.0152 (≈ 0.0261 µM) | 1 (≈ 1.72 µM) | 0.0625 (≈ 0.107 µM)
O=C(Nc1ccc(N2CCN(CC(O)(Cn3cncn3)c3ccc(F)cc3F)CC2)c(F)c1)c1ccc([N+](=O)[O-])cc1 (stereo not given) | 1 (≈ 1.72 µM) | 0.25 (≈ 0.43 µM) | 4 (≈ 6.88 µM) | 0.25 (≈ 0.43 µM) | 4 (≈ 6.88 µM) | 0.25 (≈ 0.43 µM) | 0.0625 (≈ 0.107 µM) | 0.0625 (≈ 0.107 µM)
O=C(Nc1ccc(N2CCN(CC(O)(Cn3cncn3)c3ccc(F)cc3F)CC2)c(F)c1)c1ccccc1Br (stereo not given) | 0.0152 (≈ 0.0247 µM) | 0.0625 (≈ 0.102 µM) | 0.0152 (≈ 0.0247 µM) | 0.0625 (≈ 0.102 µM) | 1 (≈ 1.62 µM) | 0.0039 (≈ 0.00634 µM) | 0.25 (≈ 0.406 µM) | 0.0625 (≈ 0.102 µM)
CCc1ccc(C(=O)Nc2ccc(N3CCN(CC(O)(Cn4cncn4)c4ccc(F)cc4F)CC3)c(F)c2)cc1 (stereo not given) | 4 (≈ 7.08 µM) | 0.25 (≈ 0.443 µM) | 0.0625 (≈ 0.111 µM) | 0.0625 (≈ 0.111 µM) | 1 (≈ 1.77 µM) | 0.0625 (≈ 0.111 µM) | 0.0625 (≈ 0.111 µM) | 0.25 (≈ 0.443 µM)
